A selection: hits, their analogues and other compounds. The true share with any hit is near 3.1%.
Hsp70 act – Hsp70 transcriptional activation, primary screen. activation, % at 10 µM. actives 0.04% (n = 200,000). HeLa Hsp70 promoter luciferase reporter, luminescence; scaled: vehicle 0, proteasome-inhibitor control 100%;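 active = activation above the mean across all tested compounds plus 3 SD, cutoff set per campaign, cut at about 5.5% in these data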;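 also: 100% = MG132 at 30 µM as the positive control and 0% = DMSO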
HSF-1 act – increases HSF-1 driven luciferase reporter signal; activation, % at 9 µM; actives 1.7% (n = 300,000); AID 504408; NIH3T3-HGL HSF-1 luciferase reporter, MG132, 8 h; 100% = twice DMSO control signal;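 active = mean replicate activation of at least 50% with a set share of replicates each reaching 50%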;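 also: 0% = median of the neutral control wells and 100% = twice that signal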
HSF1 inh – HSF1 inhibition | AID 2098 | NIH3T3-HGL HSE-luciferase, MG132-induced, luminescence 8 h; hits give low values | actives 0.77% (n = 300,000) | activity change, negative = inhibition, % at 7.5 µM (by protocol);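 active = more than half of replicate wells show activity change below -50%, luminescence cut by over half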;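 also: luciferase reports HSF-1 transcriptional activity via heat shock element; 0% = median of DMSO wells and -100% = zero luminescence signal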
HSP90 inh – HSP90 refolding inhibition in rabbit reticulocyte lysate | luciferase refolding luminescence, 3 h | inhibition, % at 5.6 µM | actives 0.91% (n = 290,000) | AID 1789;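 active = inhibition above the screen-wide mean plus 3 SD, computed separately per campaign, cut at about 16% in these data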;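 also: 0% = DMSO wells and 100% = 60 µM geldanamycin wells; inhibitors lower the luminescence because luciferase stays unfolded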
TbHK1 inh – blocks Trypanosoma brucei hexokinase 1 activity | recombinant TbHK1, G6PDH-coupled NADH A340 | actives 0.11% (n = 220,000) | inhibition, % at 10 µM;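 active = inhibition of 50% or more in the single-dose primary screen; inactive = inhibition below 50%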
HKDC1 inh – inhibitors of human hexokinase HKDC1; actives 0.16% (n = 340,000); recombinant HKDC1, G6PDH/diaphorase resazurin coupled fluorescence; Q2TB90; inhibition, % at 20 µM; AID 493160;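 active = inhibition above about 35% when tested at 20 µM, limit read from the data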;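 also: plate controls were DMSO wells with enzyme for no effect and DMSO wells lacking enzyme for full effect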
Target sequence (Q2TB90 whole entry, looked up): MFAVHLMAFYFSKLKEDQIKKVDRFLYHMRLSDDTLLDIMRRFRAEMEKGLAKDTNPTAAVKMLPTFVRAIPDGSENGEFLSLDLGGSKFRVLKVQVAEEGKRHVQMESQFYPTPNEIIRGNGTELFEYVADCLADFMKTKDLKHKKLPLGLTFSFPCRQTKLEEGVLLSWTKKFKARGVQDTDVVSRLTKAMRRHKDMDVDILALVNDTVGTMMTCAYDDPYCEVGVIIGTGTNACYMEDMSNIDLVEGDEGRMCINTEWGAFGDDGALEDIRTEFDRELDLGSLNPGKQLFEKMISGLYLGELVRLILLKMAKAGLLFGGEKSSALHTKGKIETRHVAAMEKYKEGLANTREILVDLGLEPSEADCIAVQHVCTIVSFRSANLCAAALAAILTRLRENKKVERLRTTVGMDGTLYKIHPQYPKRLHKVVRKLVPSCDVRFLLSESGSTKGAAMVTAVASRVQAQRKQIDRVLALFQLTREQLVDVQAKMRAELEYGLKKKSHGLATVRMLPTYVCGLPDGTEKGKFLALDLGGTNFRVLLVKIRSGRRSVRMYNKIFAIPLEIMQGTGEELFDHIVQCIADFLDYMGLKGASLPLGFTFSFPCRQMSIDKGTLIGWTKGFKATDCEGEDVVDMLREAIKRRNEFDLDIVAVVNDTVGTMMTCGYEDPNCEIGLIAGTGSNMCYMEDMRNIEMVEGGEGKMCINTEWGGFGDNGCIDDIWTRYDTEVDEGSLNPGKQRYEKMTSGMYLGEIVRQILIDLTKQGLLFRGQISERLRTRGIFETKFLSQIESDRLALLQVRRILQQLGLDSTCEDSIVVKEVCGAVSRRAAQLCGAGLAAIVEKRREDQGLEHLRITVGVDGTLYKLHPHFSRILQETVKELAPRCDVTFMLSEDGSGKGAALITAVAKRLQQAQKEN
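Test system: recombinant HKDC1 (HK5) hexokinase enzyme, produced in-house / Doses: 20 µM test compound, 1% DMSO / Timing: 90 min, room temperature / Detection: G6PDH/diaphorase-coupled fluorescence, 1 mM NADP, 100 µM resazurin, 525/613 nm / Control set: DMSO wells with and without enzyme mix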
* hit, by the source's call; ? = inconclusive; nt = no result shown; ! = a repeat was not active.

SMILES	Hsp70 act	HSF-1 act	HSF1 inh	HSP90 inh	TbHK1 inh	HKDC1 inh
Cc1[nH]n(-c2ccccc2)c(=O)c1C(c1ccccc1C(=O)O)c1c(C)[nH]n(-c2ccccc2)c1=O	0	-12	-1	3	-3	5
O=C(c1ccccc1)N1CCN(c2ncnc3c2cnn3-c2ccccc2)CC1	0	-10	3	1	-2	-1
O=C(C1CCCN(S(=O)(=O)Cc2ccccc2)C1)N1CCc2ccccc21 (centres undefined)	0	-69	-58*	1	-3	-3
COCCCNCCOCCOc1ccc(C)cc1[N+](=O)[O-]	0	-3	1	2	-5	1
O=S(Cc1ccccc1)Cc1ccccc1	nt	nt	nt	nt	nt	-7
Nc1ncnc2c(C3OC(CO)C(O)C3O)c[nH]c12 (centres undefined)	nt	91*	91*	nt	nt	-4
C/C(=N/NC(=O)c1cnccn1)c1ccncc1	0	33	9	2	-7	-4
O=c1c2c(nc3cc(-c4cccc(F)c4)[nH]n13)CCC2	0	52*	16	0	-3	-4
CCOc1ccc(-c2cn(-c3ccccc3OC)c(=S)[nH]2)cc1	nt	-4	-3	6	nt	6
CC(C)(C)c1nn(-c2ccccc2)c2[nH]c(=O)c(CNc3ccc4c(c3)OCCO4)cc12	-1	-67	-65*	8	-12	5
O=C(CSc1ccc([N+](=O)[O-])cc1)Nc1ccccc1N1CCOCC1	nt	nt	nt	nt	nt	-3
COc1ccc2c(c1)cc(C(=O)N[C@@H](CCSC)C(=O)N1CCC[C@H]1C(=O)O)n2C	nt	1	-1	-3	nt	-5
CCSc1nc2ccccc2c(=O)n1CCc1ccc(OC)c(OC)c1	nt	1	-11	-1	-11	4
CC(=O)c1sc(NCc2ccc(C)cc2)nc1C	nt	65*	49	-1	nt	-4
CCOC(=O)C(Cc1cc(N)c(Oc2ccc(OC)cc2)c(N)c1)NC(C)=O (centres undefined)	nt	nt	nt	nt	nt	13
Cc1nc(-c2ccc3c(c2)OCCCO3)cs1	nt	?	30	3	8	-3
COC(=O)[C@H]1[C@H]2C[C@@H]3c4[nH]c5cc(OC)ccc5c4CCN3C[C@H]2C[C@@H](OC(=O)c2ccc(N)cc2)[C@@H]1OC	nt	-64	-55*	2	-23	11
CCOC(=O)c1c(C)nc(C)c(C(=O)OCC)c1-c1ccccc1	0	15	10	-1	-4	2
COC(=O)c1cc(COc2ccc3oc(C)c(C(=O)OC(C)C)c3c2)c(C)o1	0	-83	-80*	-1	-3	1
Oc1ccccc1-c1nnc(-c2ccc(C(F)(F)F)cc2)o1	0	-71	-63*	-2	-2	-7
Cc1nc(-c2ccccc2)sc1C(=O)O	0	9	6	2	-1	19
Cc1c(C(=O)C(=O)NCc2cccs2)c2ccccc2n1C	0	-93	-92*	-4	-24	-4
C/C(CC(=O)Nc1ccccc1C(F)(F)F)=N\NC(=O)c1cnccn1	nt	-88	-84*	nt	nt	-1
Cc1cc(C)cc(NC(=O)c2ccc(CSc3nnc(C)s3)cc2)c1	0	69*	38	-1	-9	-2
C=CC[C@@H](CC(=O)N[C@H](CO)Cc1ccccc1)C(=O)N[C@H](COC(=O)[C@@H](CC=C)Cc1ccc(F)cc1)Cc1ccccc1	nt	nt	nt	nt	nt	-4
SMILES	Hsp70 act	HSF-1 act	HSF1 inh	HSP90 inh	TbHK1 inh	HKDC1 inh
O=C(Nc1ccc(NC(=O)c2cccs2)c(Cl)c1)c1cccs1	nt	69*	30	0	nt	-1
Cc1ccc(C(=O)Nc2ncc([N+](=O)[O-])s2)cc1	nt	-18	6	80*	nt	10
Cc1c(C)n(CCc2ccccc2)c2ncnc(NCCCO)c12	nt	32	12	-3	nt	3
Cn1cccc1C(=O)NC(=O)COC(=O)c1ccc(S(C)(=O)=O)c([N+](=O)[O-])c1	nt	nt	nt	nt	nt	10
Cc1ccc(-n2c(C)cc(/C=C3\SC(=O)NC3=O)c2C)cc1	nt	61*	38	-2	nt	-1
Cc1ccc(S(=O)(=O)Cn2nnnc2CN(Cc2ccco2)CC2CCCO2)cc1 (centres undefined)	0	59*	20	-3	3	-7
O=C1c2cccc3cccc(c23)C(=O)N1OS(=O)(=O)c1ccccc1	0	118*	87	1	2	0
O=C1S/C(=C/c2ccc(N3CCOCC3)o2)C(=O)N1Cc1ccc(F)cc1	0	155*	103	1	-5	-1
C[C@H](CO)N1C[C@H](C)[C@@H](CN(C)S(=O)(=O)c2cccs2)Oc2c(NS(=O)(=O)c3ccccc3)cccc2C1=O	nt	nt	nt	nt	nt	1
O=C(NC1CC1)c1ccc2c3c(cccc13)CC2	0	-5	-9	-4	18	-10
Cc1cccnc1Nc1nc(-c2ccccn2)cs1	0	350*	218	10	-1	-3
O=C(Nc1nc(-c2ccc(Cl)s2)cs1)c1ccco1	0	67*	32	2	-6	-1
NC(=O)c1ccc(C(F)(F)F)n(Cc2cccc(Cl)c2)c1=O	0	64*	25	2	5	-4
CCN1C(=O)[C@H]2[C@@H](c3ccc(-c4ccc(C(C)=O)cc4)c(OC)c3)N[C@@](Cc3ccccc3)(C(=O)OC)[C@H]2C1=O	nt	2	-5	nt	nt	9
Cc1cc(C)c(O)c(NC(=S)NC(=O)Cc2ccccc2)c1	nt	0	10	2	nt	5
O=C(COc1ccc(Cl)cc1)Nc1ncc([N+](=O)[O-])s1	0	78*	45	8	8	6
CS(=O)(=O)Nc1nc2ccccc2[nH]1	nt	-86	-82*	-1	3	0
O=C(CSc1nnc(-c2ccccc2)n1-c1ccc(Cl)cc1)NC1CCS(=O)(=O)C1 (centres undefined)	0	22	5	-2	0	-2
CCOc1ccc(/C=C/C(=O)c2ccccc2)cc1OC	0	63*	32	-1	17	-5
C[C@H](CO)N1C[C@H](C)[C@@H](CN(C)C(=O)Nc2ccc(C(F)(F)F)cc2)Oc2ccc(NC(=O)Cn3cnnn3)cc2C1=O	nt	nt	nt	nt	nt	-2
CC1=C(Nc2ccc(C(=O)O)cc2)C(=O)c2ccccc2C1=O	nt	24	11	15	nt	16
Cc1cccc(NC(=O)Nc2cc(C)cc(C)n2)c1	0	53*	19	1	1	-6
O=C(CN1C(=O)NC(c2ccccc2)(c2ccccc2)C1=O)N1CCOCC1	nt	nt	nt	nt	nt	-4
Cc1ccc(/C=C2\Oc3cc(OC(=O)N4CCOCC4)ccc3C2=O)cc1	0	92*	32	1	-8	6
O=C1OC/C(=C(/O)c2ccc(Cl)cc2)C1=O	nt	-2	-5	-1	nt	1
